Sampled rows, rich in hits. Any-hit rate of the full collection: about 1.6%.
UCH37 inh – inhibitors of human UCH37 deubiquitinase, primary screen, biochemical, Ub-AMC cleavage, fluorescence. inhibition, % (test concentration not listed). 0.33% of 330,000 active. purified proteasome/UCH37. AID 588478, 2011;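 active means mean inhibition over replicate wells above about 20%, limit read from the data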;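 further: 0% = compound-free wells with enzyme and 100% = wells lacking proteasome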
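Material: Human UCH37 enzyme supplied as purified proteasome complex | Schedule: 30 min compound-proteasome preincubation then 25 min substrate reaction, room temperature | Detection: AMC fluorescence from Ub-AMC cleavage, excitation 355 nm, emission 460 nm | Benchmarks: Wells without proteasome as full block, compound-free enzyme plus substrate as uninhibited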
PAD4 inh – human PAD4 inhibitors, primary screen, biochemical, fluorescence polarization, 1536-well format; recombinant PAD4, RCA probe fluorescence polarization; inhibition, % at 6.36 µM; 0.41% of 330,000 active; AID 485272, 2010;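 active means percent inhibition above a cutoff equal to the mean of all tested compounds plus 3 SD, cut at about 15% in these data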;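 further: 0% = PAD4 with RCA probe and DMSO and 100% = probe without PAD4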
Target sequence (Q9UM07 whole entry, looked up): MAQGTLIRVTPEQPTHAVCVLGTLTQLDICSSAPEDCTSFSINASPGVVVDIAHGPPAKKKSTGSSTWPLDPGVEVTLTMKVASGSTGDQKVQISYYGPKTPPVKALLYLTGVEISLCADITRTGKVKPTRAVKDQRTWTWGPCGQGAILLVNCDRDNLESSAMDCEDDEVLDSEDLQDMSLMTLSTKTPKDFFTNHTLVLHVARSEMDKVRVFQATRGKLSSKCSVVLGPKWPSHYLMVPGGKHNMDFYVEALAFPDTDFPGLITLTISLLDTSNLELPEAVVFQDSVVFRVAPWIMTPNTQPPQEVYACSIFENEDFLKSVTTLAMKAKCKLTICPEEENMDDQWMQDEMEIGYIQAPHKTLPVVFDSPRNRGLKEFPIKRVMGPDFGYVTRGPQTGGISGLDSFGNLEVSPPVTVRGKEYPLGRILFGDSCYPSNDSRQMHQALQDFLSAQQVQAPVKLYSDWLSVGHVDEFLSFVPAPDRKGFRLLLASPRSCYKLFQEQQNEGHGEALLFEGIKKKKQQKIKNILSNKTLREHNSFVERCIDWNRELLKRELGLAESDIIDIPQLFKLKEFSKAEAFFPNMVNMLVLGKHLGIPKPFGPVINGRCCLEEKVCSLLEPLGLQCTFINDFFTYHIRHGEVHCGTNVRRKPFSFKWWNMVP
CTSL1 counter – Fasciola hepatica cathepsin L1 inhibitors, primary screen, counter-screen for PFM18AAP inhibitor project, biochemical, QFRET, fluorogenic peptide substrate | AID 1906, 2009 | recombinant F. hepatica cathepsin L1, Z-Leu-Arg-MCA fluorescence | inhibition, % at 5.96 µM | 0.49% of 300,000 active;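 active means inhibition above the mean of all tested compounds plus 3 SD, set per screening campaign, cut at about 17% in these data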;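 further: 0% = plate median of test compound wells and 100% = 1 µM Z-Phe-Ala-diazomethylketone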
HKDC1 inh – HKDC1 hexokinase inhibitors, primary screen, biochemical, fluorescence, uHTS; recombinant HKDC1, G6PDH/diaphorase resazurin coupled fluorescence; inhibition, % at 20 µM; 0.16% of 340,000 active; Q2TB90;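 active means inhibition above about 35% when tested at 20 µM, limit read from the data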;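 further: plate controls were DMSO wells with enzyme for no effect and DMSO wells lacking enzyme for full effect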
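Material: recombinant HKDC1 hexokinase; Amount: HKDC1 at 5 µg/mL; Medium: Tris pH 8.0 buffer with MgCl2, Tween-20, BSA, BME; Schedule: 90 min reaction incubation at room temperature, dark; Technique: coupled resazurin fluorescence, excitation 525 nm, emission 613 nm.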
GSTO1 counter – inhibitors of recombinant GSTO1, primary screen, counter-screen for RBBP9 inhibitor project, biochemical, fluorescence polarization. activity-based probe fluorescence polarization. 1.1% of 300,000 active. AID 1974, 2009. inhibition, % at 5.96 µM;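 active means inhibition above the campaign mean inhibition plus 3 SD, cut at about 35% in these data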;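 further: 0% = GSTO1-1 with DMSO and 100% = wells lacking GSTO1-1 enzyme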
TDP2 absorb – human TDP2 enzyme inhibitors, primary screen, biochemical, epi absorbance, recombinant enzyme; inhibition, % at 12.8 µM; 0.34% of 370,000 active; Tyrosyl-DNA phosphodiesterase 2 (Homo sapiens), O95551; AID 720702, 2013; T5PNP hydrolysis, p-nitrophenol absorbance 415 nm;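 active means inhibition above the mean of all tested compounds plus 3 SD, set per campaign, cut at about 25% in these data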;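 further: 0% = DMSO with enzyme and 100% = buffer with substrate but no TDP2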
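Test system: human TDP2 enzyme; Input: 120 nM TDP2 per well; Buffer or medium: Mg2+-containing Tris-HCl buffer, pH 7.5; Reagent: 5 mM T5PNP; Dosing: 12.8 µM single point, 1% DMSO; Incubation: reaction 2 h, 37 °C; Detection: p-Nitrophenol epi absorbance; Read-out: % inhibition relative to enzyme-containing and enzyme-free wells; Replicates: single well per compound.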
GSTO1 inh conf – GSTO1 inhibitor hit confirmation, counter-screen for RBBP9 inhibitor project, biochemical, fluorescence polarization, triplicate | inhibition, % at 5.96 µM | shares compounds with GSTO1 counter | 54% of 2,400 active | recombinant GSTO1, probe fluorescence polarization | AID 2176, 2009;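 active means inhibition above the primary screen's cutoff, its mean inhibition plus 3 SD, cut at about 35% in these data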;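 further: loss of polarization as inhibitors block binding of rhodamine sulfonate ester activity probe; 0% = GSTO1 with DMSO and 100% = wells lacking GSTO1 enzyme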
GSTO1 ABPP inh – inhibitors of purified human GSTO1, late-stage follow-up, biochemical, gel ABPP, SE-Rh probe, percent inhibition; shares compounds with GSTO1 counter; recombinant GSTO1, gel ABPP SE-Rh probe fluorescence; inhibition, % at 1 µM; 30% of 130 active; AID 463110, 2010;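 active means inhibition of the enzyme GSTO1 above about 75%, limit read from the data; inactive means inhibition below that limit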
Active calls of the source: *; . = no result given; ! = a repeat was not active.

SMILES	UCH37 inh	PAD4 inh	CTSL1 counter	HKDC1 inh	GSTO1 counter	TDP2 absorb	GSTO1 inh conf	others
COc1ccc2c(c1)-c1nc(/N=C/c3c(O)ccc4ccccc34)sc1CC2	.	.	.	13.6	.	17.6	.
O=C(CNC(=O)c1ccco1)NCC(=O)OC(C(=O)c1ccccc1)c1ccc(Cl)cc1 (centres undefined)	0.6	-2.1	-4.5	4.9	-2.4	-5.1	.
CC1(OC(=O)C2CCCC2)C(=O)C=C2C=C3CCCCN3C=C2C1=O (centres undefined)	3.1	-0.3	12.6	12.4	51.4*	.	11.4
COc1cc(/C=C(\NC(=O)c2ccccc2)C(=O)NCCO)c([N+](=O)[O-])cc1OC	2.3	2.4	0.2	-2.7	2.1	-8.6	.
O=[N+]([O-])c1ccc2[nH]c(O)c(N=NC(=S)NCC3CCCO3)c2c1 (centres undefined)	3.0	-2.9	3.4	4.2	40.3*	-1.9	45.4*
Oc1cccc(C=Nc2cccc3ccccc23)c1O	.	-4.7	-2.7	16.6	88.1*	13.0	9.9
CC(=NNS(=O)(=O)c1ccc(Br)cc1)c1c[nH]c2ccccc12	1.2	.	.	.	.	.	.
Cc1cc(C(=O)N/N=C/c2ccc([N+](=O)[O-])o2)c(C)o1	.	-6.4	3.4	-4.3	38.1*	7.0	6.8
C=CCN=c1scc(C)n1/N=C/c1ccc(O)c(O)c1	.	-3.6	0.8	-2.6	95.5*	-6.5	8.6
CCN(c1ccccc1)S(=O)(=O)c1cc(NC(=O)CSc2n[nH]c(=O)[nH]c2=O)ccc1Cl	3.0	2.1	6.8	-1.3	52.4*	-7.0	67.4*
O=c1[nH]cnc2sc3c(c12)CCN(Cc1ccccc1)C3	-24.4	-11.1	-1.0	2.9	16.9	9.5	.
Nc1nc2c(s1)CCc1c-2cnn1-c1ccccc1	.	40.4*	4.5	27.9	72.3*	.	70.7*
NS(=O)(=O)c1ccc2nc(NC(=O)c3ccc4c(c3)OCCO4)sc2c1	-18.8	-1.6	0.1	-5.8	42.2*	18.7	-1.1
CCCCCCN(C(=O)CCl)c1ccccc1	0.8	5.6	-1.9	9.5	82.9*	0.2	96.8*	GSTO1 ABPP inh=83.0*
CSc1ccc(C=NNc2cccc(C(=O)O)c2)cc1	12.0	.	.	.	.	.	.
CC(=NOC(=O)Nc1ccc(Cl)cc1)c1ccc(F)c(F)c1	4.7	.	.	.	.	.	.
CCNC(=O)c1c(O)c2ccccc2[nH]c1=O	-213.9	5.5	2.3	-10.4	5.9	11.3	.
O=C(OCC(=O)c1c[nH]c2ccccc12)c1ccc([N+](=O)[O-])s1	8.2	-8.5	1.5	3.8	45.5*	22.6	14.5
Fc1ccccc1C=NNc1nc(N2CCCCC2)nc(N2CCCCC2)n1	7.8	.	.	.	.	.	.
COc1ccc(N2CSC3=C(C#N)C(c4cc(OC)ccc4OC)CC(=O)N3C2)c(OC)c1 (centres undefined)	8.8	-4.5	-2.6	27.1	30.6	.	.
O=C(CNC(=O)c1ccc(S(=O)(=O)N2CCCC2)cc1)NN=Cc1ccc(Cl)cc1Cl	6.2	.	.	.	.	.	.
Cc1ccc(-c2cc(NC(=O)CCl)n(-c3ccccc3)n2)cc1	4.9	1.4	75.3*	19.4	73.2*	3.5	86.4*
O=C(O)c1ccc(/C=C2\SC(=S)N(Nc3ccccc3)C2=O)cc1	7.7	0.1	7.5	-2.5	0.7	24.0	.
O=C1C(=O)c2ccccc2C(O)=C1CCCCl	.	2.9	8.4	13.0	68.3*	.	73.0*

Screens deposited in PubChem by several laboratories.
